Screening data (PubChem BioAssay)
A selection: hits, their analogues and other compounds. The true share with any hit is near 2.1%.
Runt-CBFb FRET – inhibitors of RUNX1 Runt–CBFb binding, primary screen, biochemical, FRET, Cerulean-Runt, Venus-CBFb, uHTS; Runt-related transcription factor 1 (Homo sapiens) + Core-binding factor subunit beta …; Cerulean-Runt/Venus-CBFb FRET ratio 530/480, 1 h; inhibition, % at 20 µM; hit rate 0.46% among 220,000; AID 1496, 2009;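 active means inhibition over about 50% at 20 µM in the single-dose screen, limit read from the data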;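 further: 0% = DMSO wells and 100% = excess unlabeled CBFb competitor control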
Target sequence (Q01196 whole entry, looked up): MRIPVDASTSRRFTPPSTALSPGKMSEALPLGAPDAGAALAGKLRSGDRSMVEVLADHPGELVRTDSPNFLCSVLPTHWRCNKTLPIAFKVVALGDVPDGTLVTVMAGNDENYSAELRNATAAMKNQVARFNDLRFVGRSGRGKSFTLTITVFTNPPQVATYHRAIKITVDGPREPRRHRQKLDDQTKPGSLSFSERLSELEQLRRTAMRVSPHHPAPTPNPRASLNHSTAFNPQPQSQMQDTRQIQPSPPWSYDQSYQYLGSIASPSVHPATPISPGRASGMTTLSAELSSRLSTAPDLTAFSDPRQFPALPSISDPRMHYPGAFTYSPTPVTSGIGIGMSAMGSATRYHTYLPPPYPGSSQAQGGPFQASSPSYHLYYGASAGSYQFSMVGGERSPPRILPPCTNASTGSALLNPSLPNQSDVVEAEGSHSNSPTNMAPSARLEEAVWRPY
Target sequence (Q13951 whole entry, looked up): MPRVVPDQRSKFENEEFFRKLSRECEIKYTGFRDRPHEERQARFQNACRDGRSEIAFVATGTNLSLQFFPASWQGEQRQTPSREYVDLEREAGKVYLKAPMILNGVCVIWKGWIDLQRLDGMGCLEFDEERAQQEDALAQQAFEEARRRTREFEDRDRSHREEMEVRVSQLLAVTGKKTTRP
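test system = Cerulean-Runt domain fusion protein, energy donor | probe or stimulus = Venus-CBFb binding partner, 100 nM | incubation = two 1 h room-temperature incubations shielded from light | detection = fluorescence energy transfer, 422 nm excitation, 530/480 nm emission | measure = loss of energy transfer signal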
Runt-SMMHC FRET – inhibitors of RUNX1 Runt–CBFb-SMMHC binding, primary screen, biochemical, FRET, Cerulean-Runt, Venus-CBFb-SMMHC, uHTS; Cerulean-Runt/Venus-CBFb-SMMHC FRET ratio 530/480, 1 h; Runt-related transcription factor 1 (Homo sapiens) + Core-binding factor subunit beta …; AID 1434, 2008; hit rate 0.74% among 220,000; inhibition, % at 20 µM;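 active means mean inhibition across duplicate retests at 20 µM reaching about 50%, limit read from the data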;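 further: 0% = DMSO wells and 100% = wells with excess untagged CBFb-SMMHC; inhibitors lower the FRET ratio by blocking Runt binding to CBFb-SMMHC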
RanGTP-Imp inh – inhibitors of RanGTP-importin-beta interaction, primary screen, biochemical, FRET, CFP-Ran, YFP-importin-beta, homogeneous. cell-free CFP-Ran/YFP-importin-beta FRET ratio. inhibition, % (test concentration not listed). hit rate 1.1% among 300,000;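 active means more than half of the replicate wells show a fall in the fluorescence ratio signal beyond about 16%, limit read from the data, passing the limit was not always enough; inconclusive means exactly half of the replicate wells pass the set limit; inactive means fewer than half of replicates pass the limit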;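 further: 0% = DMSO wells and 100% = Ran loaded with GDP instead of GTP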
MEX-5 binding – MEX-5 zinc finger RNA-binding disruptors – biochemical, C. elegans, fluorescence polarization, MLPCN library, primary screen. Zinc finger protein mex-5 (Caenorhabditis elegans), Q9XUB2. MEX-5/FITC-TCR2 RNA binding; active compounds read low. activity score (negative = inhibition of binding), % at 10 µM. hit rate 0.38% among 300,000. AID 1832, 2009;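 active means inhibition past about -25% in most replicates, and total fluorescence under double the plate's negative control median, limit read from the data; inconclusive means replicates evenly split on the limit, or fluorescence at least double controls; inactive means too little inhibition in most replicates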;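 further: 0% = DMSO and -100% = 5 µM competing unlabeled TCR2 RNA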
proKLK7 act – proKLK7 zymogen activators, primary screen, biochemical, fluorescence intensity. Kallikrein-7 (Homo sapiens), P49862. purified proKLK7, EDANS-DABCYL substrate fluorescence; 100% is mature enzyme control, 0% vehicle. activation, % at 7 µM. hit rate 0.9% among 370,000. AID 652039, 2013;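 active means activation above the mean of all tested compounds plus 3 SD, computed per campaign excluding outliers beyond control limits, cut at about 13% in these data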
Active calls of the source: *; ? = inconclusive; · = no result shown.

SMILES	Runt-CBFb FRET	Runt-SMMHC FRET	RanGTP-Imp inh	MEX-5 binding	proKLK7 act
Oc1c(Cl)cc(Cl)cc1/C=N/NC(=S)NC1CC2C=CC1C2 (configuration not stated)	11.9	90.1*	9.0	-0.5	-157.4
Cc1ccc(S(=O)(=O)N2C[C@H]3C(=O)C[C@@H](c4ccc(Cl)cc4)N(S(=O)(=O)c4ccccc4C)[C@H]3C[C@H]2c2cccc(Cl)c2)cc1	·	·	·	·	-1.4
CCCOc1ccc([C@@H]2C3CN(C(=O)OCC)CC=C3C(C#N)=C(N)C2(C#N)C#N)cc1OC (some centres not stated)	-0.2	8.0	5.1	-1.3	·
O=C(NC1CCCc2c1cnn2-c1ccc(F)cc1F)c1csnn1 (configuration not stated)	·	·	?	-2.4	-0.4
O=C(/C=C/c1cccc(Br)c1)N1CCN(c2cccc(C(F)(F)F)c2)CC1	-8.3	-0.1	-1.9	4.7	-0.3
O=C(NC1CCCC1)c1ccc2nc(-c3ccco3)c(-c3ccco3)nc2c1	-4.0	-22.7	·	·	·
CCCC(=O)Nc1ccc(C(=O)N/N=C/c2ccc([N+](=O)[O-])o2)cc1	-1.7	-3.4	-3.6	-0.4	1.0
N#C/C(=C\c1c(Oc2ccc(Cl)cc2)nc2ccccn2c1=O)C(=O)NC1CCS(=O)(=O)C1 (configuration not stated)	·	·	50.9*	-4.9	10.4
Cc1cccc(-n2c(O)c(C=Nc3ccc4c(c3)OCO4)c3ccccc3c2=O)n1	-268.3	-44.6	4.9	-36.5*	1.5
O=c1c(O)c(-c2ccc3c(c2)OCO3)oc2ccccc12	-22.0	-52.8	32.0*	-0.2	-7.6
Cc1cccn2c(=O)c3cc(C(=O)NCc4ccc(F)cc4)c(=N)n(CC4CCCO4)c3nc12 (configuration not stated)	·	·	185.1*	-7.8	-4.5
CCCCn1c(=O)nc2n(-c3ccc(Cl)cc3)c3ccccc3cc-2c1=O	103.1*	82.3*	59.1*	-5.0	0.1
COc1ccc(-n2c(O)c(C=Nc3ccccc3)c3ccccc3c2=O)cc1OC	22.5	71.4	-4.1	-3.4	-8.4
COc1ccc(-n2nc(C(=O)NCC3CCCO3)c3ccccc3c2=O)cc1 (configuration not stated)	·	·	4.5	0.2	0.6
CC1OC(=O)c2cc3ccccc3nc21 (configuration not stated)	·	·	·	·	-0.3
N=c1c(C(=O)NC2CCCCC2)cc2c(=O)n3ccccc3nc2n1Cc1ccco1	·	·	64.6*	-10.1	0.8
CN(C)Cc1c(O)ccc2c(=O)c(-c3ccccc3Cl)c(C(F)(F)F)oc12	·	·	5.1	-0.7	7.3
Cc1ncc(CO)c(/C=N/NC(=O)c2ccc(Br)cc2)c1O	18.7	58.5*	21.0*	-0.4	·
CCCCn1c(=O)nc2n(-c3ccc(OC)cc3)c3ccccc3cc-2c1=O	16.8	27.1	8.8	-5.4	0.6
Cn1c2ccccc2c(=O)c2ccc(Cl)cc21	·	·	·	·	9.1
O=c1[nH]c(SCc2ccccc2F)nc2ccccc12	-2.4	-2.3	1.9	2.0	-0.4
Cc1ccccc1-n1c(=O)cc(N2CCc3ccccc3C2)[nH]c1=O	37.1	75.6*	52.9*	-12.6	0.5
COCCNC(=O)c1c(N)n(/N=C/c2cccs2)c2nc3ccccc3nc12	62.1*	24.4	95.3*	0.2	-7.3
NS(=O)(=O)c1ccc(NC(=O)COC(=O)c2cn(-c3ccccc3)nc2-c2ccc(F)cc2)cc1	-4.5	4.0	-2.1	-29.7*	-0.1
CN1CCN(C2=C(Cl)C(=O)C(c3cnc(N4CCCCC4)s3)=C(Cl)C2=O)CC1	29.6	-38.0	-0.9	-71.1*	·
COc1ccc(Nc2ncnc3nc[nH]c23)cc1OC	1.2	4.0	-4.9	-33.2*	·
NC(=S)NN=C(c1ccc(F)cc1)C1CC1	·	·	·	·	0.3
Nc1ccc2c(c1)-c1ccccc1S(=O)(=O)N2	-59.4	-140.6	-9.5	-40.7*	6.4
CCOc1ccc(Nc2nc3c(C)cccc3cc2C#N)cc1	·	·	-12.6	3.2	-0.5
CCOC(=O)c1cc2c(=O)n3cccc(C)c3nc2n(Cc2ccccc2Cl)c1=N	125.5*	65.0*	·	·	·
